Most compounds without a hit are left out; they make up all but 4.7% or so of the library.
NR3A LBD binder: modulators (binders) of human NR3A ligand-binding domain; NR3A LBD differential scanning fluorimetry, Tm shift; 0% = protein alone, 100% = glycine-bound protein; Tm shift relative to glycine control, % at 25 µM; AID 1259313; 2.5% of 340,000 active;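 active means melting temperature shift of at least 10% of the positive control shift, at one fixed dose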
MPTP inh: inhibitors of mitochondrial permeability transition pore; inhibition, % at 10 µM; 1.4% of 360,000 active; isolated mouse mitochondria, Ca2+ swelling absorbance, 30 min;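 active means inhibition of 50% or more, scaled per plate between neutral and stimulator controls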;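 further: 0% = DMSO wells given calcium and 100% = 1 mM EGTA wells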
ADAM17 inh: inhibitors of human ADAM17. P78536. recombinant ADAM17, EDANS/DABCYL FRET peptide cleavage. inhibition, % at 6.95 µM. 0.83% of 370,000 active. AID 720648;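 active means inhibition above the mean of compounds lying between control limits plus 3 SD, set per campaign, cut at about 8.5% in these data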;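 further: 0% = DMSO-only wells as the low control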
Target sequence (P78536 215-824 limits assumed): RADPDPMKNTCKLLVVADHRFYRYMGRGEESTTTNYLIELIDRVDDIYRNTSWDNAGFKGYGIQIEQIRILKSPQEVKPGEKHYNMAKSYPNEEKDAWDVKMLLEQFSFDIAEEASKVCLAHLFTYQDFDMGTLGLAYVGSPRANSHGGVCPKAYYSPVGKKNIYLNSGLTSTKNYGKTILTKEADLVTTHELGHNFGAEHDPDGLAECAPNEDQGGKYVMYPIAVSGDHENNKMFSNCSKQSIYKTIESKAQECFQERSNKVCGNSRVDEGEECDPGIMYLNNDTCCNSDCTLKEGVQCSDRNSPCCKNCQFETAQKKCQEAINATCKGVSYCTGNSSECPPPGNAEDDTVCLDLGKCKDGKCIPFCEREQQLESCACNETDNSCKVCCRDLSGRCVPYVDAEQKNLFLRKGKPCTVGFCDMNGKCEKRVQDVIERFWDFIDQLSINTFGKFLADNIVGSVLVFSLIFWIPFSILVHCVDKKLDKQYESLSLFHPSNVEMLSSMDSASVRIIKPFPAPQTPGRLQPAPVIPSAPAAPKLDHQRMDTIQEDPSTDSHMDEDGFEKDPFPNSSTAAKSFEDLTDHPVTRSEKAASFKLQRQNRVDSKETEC
MT1-MMP act inh: inhibitors of human MT1-MMP activation; P50281; HT1080 RFP-PRO-GFP cells, GFP/RFP ratio fluorescence, overnight; percent of plate control window, DMSO zero; GFP/RFP ratio change, % at 20 µM; 0.061% of 360,000 active; AID 651647;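 active means GFP/RFP ratio change of at least 30% with cell ATP level not reduced by more than half and red fluorescence within 50% of control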
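Assay system: HT1080 RFP-PRO-GFP cells | Dosing: 20 µM single dose, 1% DMSO | Incubation: Cells overnight before dosing, compound overnight, 37 °C, 5% CO2 | Evaluation: GFP/RFP fluorescence ratio | Control set: DMSO-only wells and HT1080 RFP-L50D-GFP cell wells as references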
ADAM10 inh: ADAM10 inhibition, QFRET primary screen. recombinant ADAM10, EDANS/DABCYL FRET peptide cleavage, 3 h. 0.62% of 370,000 active. inhibition, % at 7 µM;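 active means inhibition above a per-campaign cutoff equal to the mean of compounds falling between control-based bounds plus 3 SD, cut at about 20% in these data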;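 further: 0% = DMSO wells while the 100% control is not disclosed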
SKN-1 inh: blocks SKN-1 activity in C. elegans; C. elegans VP596 Pgst-4::GFP/RFP ratio, acrylamide-induced, 24 h; inhibition, % at 21.8 µM; 0.49% of 360,000 active;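 active means interference check ratio from 0.5 to 1.5 plus GFP to RFP signal ratio inhibition reaching or exceeding a fixed threshold, cut at about 30% in these data, passing the limit was not always enough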
* hit, by the source's call.

Results for NC(CCc1ccccc1)c1csc(NC(=O)NCCc2ccccc2)n1 (centres undefined) ?
MPTP inh: 4.2; ADAM17 inh: 0.5; MT1-MMP act inh: 1.5; ADAM10 inh: 1.3; SKN-1 inh: 2.6

How did CN(C)C(=O)CCc1ccc2c3c([nH]c2c1)[C@]1(CCc2ccccc2)[C@@H](C(=O)N2CCCCC2)C[C@H](CC(=O)NCc2cccc(C(F)(F)F)c2)C(=O)N1CC3 do in these assays?
NR3A LBD binder: 15.2*; MPTP inh: -3.5; ADAM17 inh: -1.6; MT1-MMP act inh: -16.5; ADAM10 inh: -16.4; SKN-1 inh: 8.3

Results for O=C(Nc1c(Cl)cccc1Cl)Oc1cccc2cccnc12 ?
MPTP inh: -3.0; ADAM17 inh: 1.4; MT1-MMP act inh: -3.1; ADAM10 inh: -25.8; SKN-1 inh: 7.8

Results for COC(=O)C[C@H]1C=C[C@@H](NC(=O)Nc2cccc(OC)c2)[C@@H](CO)O1 ?
MPTP inh: 8.8; ADAM17 inh: 2.6; MT1-MMP act inh: -2.2; ADAM10 inh: -5.2; SKN-1 inh: 1.5

How did Cn1c(=O)c2c(nc(CN3CCCCC3)n2CCCc2ccccc2)n(C)c1=O do in these assays?
NR3A LBD binder: 2.8; MPTP inh: -2.0; ADAM17 inh: -0.7; MT1-MMP act inh: -1.5; ADAM10 inh: 0.1; SKN-1 inh: 27.6

How did COc1cccc(C2c3c(-c4ccccc4)n[nH]c3C(=O)N2c2ccc(C(=O)O)cc2)c1 (centres undefined) do in these assays?
NR3A LBD binder: 0.1; MPTP inh: 0.1; ADAM17 inh: -2.5; MT1-MMP act inh: 2.1; ADAM10 inh: -1.5; SKN-1 inh: 10.7

Results for O=C(NCCCN1CCCC1=O)Nc1ccc(Br)cc1Cl ?
NR3A LBD binder: 2.0; MPTP inh: -0.9; ADAM17 inh: -5.3; MT1-MMP act inh: 1.4; ADAM10 inh: -6.3; SKN-1 inh: -9.5

How did Cc1nn(C)c(C)c1S(=O)(=O)N1CCCC(C(=O)NCCc2ccc(Cl)cc2)C1 (centres undefined) do in these assays?
NR3A LBD binder: -1.3; MPTP inh: -0.2; ADAM17 inh: -1.1; MT1-MMP act inh: -2.2; ADAM10 inh: -4.2; SKN-1 inh: 15.3

How did Cc1ccc(S(=O)(=O)N2CCOC23CCN(S(=O)(=O)c2cccs2)CC3)cc1 do in these assays?
NR3A LBD binder: 12.2*; MPTP inh: 0.8; ADAM17 inh: -2.1; MT1-MMP act inh: 6.1; ADAM10 inh: -7.3; SKN-1 inh: -12.0

What do the screens show for `Cc1cc(NC(=O)/C=C/c2ccccc2Cl)n(-c2nc3ccccc3[nH]2)n1`?
NR3A LBD binder: 15.9*; MPTP inh: 4.8; ADAM17 inh: -3.2; MT1-MMP act inh: 5.1; ADAM10 inh: -1.6; SKN-1 inh: 0.0

How did COc1cc(S(=O)(=O)N2CCN(Cc3ccccc3)CC2)ccc1Br do in these assays?
NR3A LBD binder: -2.1; MPTP inh: -2.2; ADAM17 inh: -0.1; MT1-MMP act inh: 3.1; ADAM10 inh: 10.4; SKN-1 inh: 3.7

What do the screens show for `O=C(Nc1ccc(-c2nc3ccccc3[nH]2)cc1)c1c(F)c(F)c(F)c(F)c1F`?
NR3A LBD binder: 16.2*; MPTP inh: -0.1; ADAM17 inh: 3.2; MT1-MMP act inh: 3.2; ADAM10 inh: 7.8; SKN-1 inh: 0.7

Results for CC(C)(C)OC(=O)NCCCCCNC(=O)c1nc[nH]c1C(=O)NCc1ccc(CNC(=O)OC(C)(C)C)cc1 ?
NR3A LBD binder: -22.0; MPTP inh: 2.7; ADAM17 inh: 12.4*; MT1-MMP act inh: 19.2; ADAM10 inh: 22.6*; SKN-1 inh: 2.3

Results for O=C(OCCC1Oc2cccnc2NC1=O)c1ccc(F)cc1 (centres undefined) ?
NR3A LBD binder: 0.6; MPTP inh: -1.3; ADAM17 inh: -1.1; MT1-MMP act inh: 1.3; ADAM10 inh: -4.8; SKN-1 inh: -6.1

How did CCc1ccc(-c2cc(N)n(-c3ccccc3)n2)cc1 do in these assays?
NR3A LBD binder: 2.9; MPTP inh: -4.1; ADAM17 inh: 2.8; MT1-MMP act inh: -4.9; ADAM10 inh: -8.1; SKN-1 inh: 1.5

Results for O=C(Nc1cccc(-c2nc3ccccc3s2)c1)c1ccc2c(c1)OCO2 ?
NR3A LBD binder: 10.2*; MPTP inh: 3.3; ADAM17 inh: 4.3; MT1-MMP act inh: -2.8; ADAM10 inh: 6.2; SKN-1 inh: -5.1

What do the screens show for `O=C(Nc1ccc(-c2nc3c(ccc4ccccc43)o2)cc1)c1ccco1`?
NR3A LBD binder: 35.0*; MPTP inh: 2.1; ADAM17 inh: -47.7; MT1-MMP act inh: 6.7; ADAM10 inh: -125.5; SKN-1 inh: 9.4

How did CC(C)C(=O)NC(=S)Nc1ccccc1C(F)(F)F do in these assays?
NR3A LBD binder: 0.2; MPTP inh: 4.2; ADAM17 inh: -3.2; MT1-MMP act inh: -2.9; ADAM10 inh: 0.3; SKN-1 inh: 10.6

Results for O=C1OCCN1C(=O)[C@H]1[C@H](c2ccc(Cl)cc2)C(c2ccc(F)cc2)=NN1c1ccc(Br)cc1 ?
NR3A LBD binder: 18.1*; MPTP inh: 1.1; ADAM17 inh: -25.2; MT1-MMP act inh: 1.4; ADAM10 inh: -88.7; SKN-1 inh: -20.4

How did CC(C)NC(=O)Nc1ccc2c(c1)C(=O)N([C@H](C)CO)C[C@H](C)[C@@H](CN(C)S(=O)(=O)c1ccccc1)OCCCC[C@@H](C)O2 do in these assays?
MPTP inh: -1.6; ADAM17 inh: -3.4; MT1-MMP act inh: -0.1; ADAM10 inh: -8.8; SKN-1 inh: 3.8

How did CCN(CC(=O)NCc1cccs1)C(=O)c1ccc(-c2cccc(C(F)(F)F)c2)o1 do in these assays?
NR3A LBD binder: -0.1; MPTP inh: -0.8; ADAM17 inh: 0.9; MT1-MMP act inh: -8.4; ADAM10 inh: -1.1; SKN-1 inh: -7.6

What do the screens show for `Oc1c(Cl)c(Cl)c2ncccc2c1Cl`?
NR3A LBD binder: 2.0; MPTP inh: -1.6; ADAM17 inh: -8.1; MT1-MMP act inh: 0.9; ADAM10 inh: -28.2; SKN-1 inh: 16.0

How did CCOC(=O)C(=COC(=O)c1ccccc1)NC(=O)Cc1ccccc1 do in these assays?
NR3A LBD binder: 1.8; MPTP inh: -0.7; ADAM17 inh: 4.4; MT1-MMP act inh: -0.7; ADAM10 inh: -6.8; SKN-1 inh: -6.9

What do the screens show for `COc1ccc(/C=N/NC(=O)c2ccc(OC)c(OC)c2)cc1COc1c(F)c(F)c(F)c(F)c1F`?
NR3A LBD binder: 12.0*; MPTP inh: -2.0; ADAM17 inh: 4.4; MT1-MMP act inh: 3.4; ADAM10 inh: 5.1; SKN-1 inh: 11.7

How did COc1ccc(NC(=O)C(c2ccc(C)cc2)N(C)C(=O)CNC(C)=O)cc1 (centres undefined) do in these assays?
NR3A LBD binder: 0.5; MPTP inh: -0.9; ADAM17 inh: 5.4; MT1-MMP act inh: 1.9; ADAM10 inh: 9.8; SKN-1 inh: -7.5

How did O=C1ON=C(c2ccccc2)/C1=C/c1ccc(-c2ccccc2[N+](=O)[O-])o1 do in these assays?
NR3A LBD binder: 22.5*; MPTP inh: 0.9; ADAM17 inh: -6.9; MT1-MMP act inh: 0.4; ADAM10 inh: -17.5; SKN-1 inh: 14.9

How did N#C/C(C(=O)Oc1ccccc1)=C1\C=Cc2ccccc2N1 do in these assays?
NR3A LBD binder: 20.1*; MPTP inh: -0.8; ADAM17 inh: -3.5; MT1-MMP act inh: -4.2; ADAM10 inh: 3.4; SKN-1 inh: 11.6

How did Cc1ccc(Nc2nc(=O)c3cc([N+](=O)[O-])ccc3s2)cc1 do in these assays?
NR3A LBD binder: 13.3*; MPTP inh: 1.5; ADAM17 inh: -3.6; MT1-MMP act inh: 5.3; ADAM10 inh: 0.3; SKN-1 inh: -6.0

Results for Cc1c(Cl)ccc2c1NC(=O)[C@]21N[C@@H](Cc2ccccc2)[C@H]2C(=O)N(c3ccc(F)cc3)C(=O)[C@H]21 ?
NR3A LBD binder: 13.1*; MPTP inh: 4.5; ADAM17 inh: 7.1; MT1-MMP act inh: -16.9; ADAM10 inh: 12.2; SKN-1 inh: 5.4

Source: PubChem (several laboratories)
